Most compounds without a hit are left out; they make up all but 4.5% or so of the library.
TAAR1 antag = human TAAR1 antagonists, primary screen, Fluo-8 calcium fluorescence, CHO RD-HGA16 cells; Trace amine-associated receptor 1 (Homo sapiens), Q96RJ0; antagonist; inhibition, % at 3 µM; 1.5% of 360,000 active; AID 624466, 2012;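 active = inhibition above a per-plate cutoff, the mean inhibition of test compounds on that plate plus 3 SD, cut at about 49% in these data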;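 also: 0% = DMSO plus EC80 beta-PEA response and 100% = DMSO alone without agonist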
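Material: RD-HGA16 CHO cells with stable hTAAR1 and Gα16; Dosing: single nominal final test compound concentration of 3 µM; Schedule: seeding 17-24 h prior, 75-min 37 °C, 30-min RT dye loading; Detection: kinetic Fluo-8 calcium fluorescence measurement; Measure: % inhibition from peak post-agonist over basal fluorescence ratio; Benchmarks: vehicle and agonist controls.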
OX1R antag-1 = OX1R (HCRTR1) antagonists, primary screen, fluorescence, CHO/OX1R cells, Fluo-8 calcium, orexin A | Orexin/Hypocretin receptor type 1 (Homo sapiens), O43613 | Fluo-8 calcium fluorescence | inhibition, % at 5 µM | 0.43% of 330,000 active | AID 434989, 2010;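 active = inhibition above its plate's threshold, mean inhibition of all tested compounds on the plate plus 3 SD, cut at about 37% in these data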;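 also: 0% = orexin A challenge wells and 100% = SB-334867-A antagonist wells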
Target sequence (O43613 whole entry, looked up): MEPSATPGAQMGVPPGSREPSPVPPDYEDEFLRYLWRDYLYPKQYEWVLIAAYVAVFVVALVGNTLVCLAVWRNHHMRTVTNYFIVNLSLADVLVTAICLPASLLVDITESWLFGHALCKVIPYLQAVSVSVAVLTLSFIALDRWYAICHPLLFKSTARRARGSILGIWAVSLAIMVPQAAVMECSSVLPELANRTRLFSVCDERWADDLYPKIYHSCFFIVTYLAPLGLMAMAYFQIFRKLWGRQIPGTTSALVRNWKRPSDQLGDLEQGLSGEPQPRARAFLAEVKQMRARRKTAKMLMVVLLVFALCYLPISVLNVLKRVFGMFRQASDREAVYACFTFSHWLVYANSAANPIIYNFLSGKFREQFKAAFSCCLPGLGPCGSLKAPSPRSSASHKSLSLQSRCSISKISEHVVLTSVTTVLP
CHO parental Ca = ATP-evoked calcium signal inhibitors, parental CHO, primary screen, counter-screen for OX1R antagonist project, cell-based, fluorescence, Fluo-8 calcium dye | parental CHO-K1, ATP-induced calcium, Fluo-8 fluorescence | inhibition, % at 5.6 µM | 0.63% of 330,000 active | AID 463079, 2010;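 active = inhibition above that plate's mean sample inhibition plus 3 SD, cut at about 26% in these data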;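 also: 0% = ATP-challenged DMSO wells and 100% = DMSO wells without ATP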
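Assay system: parental CHO cells; Read-out basis: percent inhibition of ATP-evoked calcium rise, normalized to controls; Benchmarks: ATP and no-ATP DMSO wells; Compound dosing: single nominal dose of 5.6 µM per compound; Signal: Fluo-8 calcium dye fluorescence; Also added: ATP as calcium-mobilizing challenge; Repeats: singlicate.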
OX1R antag-2 = antagonists of human orexin 1 receptor (OX1R). Orexin/Hypocretin receptor type 1 (Homo sapiens), O43613. OX1R-expressing cells, FRET antagonist read-out. inhibition, % at 6.6 µM. 1.8% of 330,000 active. AID 485270, 2010; in the data active = inhibition mostly above about 38%, no sharp cut-off; inactive = mostly below about 40%;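 also: 0% = agonist challenge alone and 100% = reference antagonist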
TAAR1 agonist = human TAAR1 agonists, primary screen, Fluo-8 calcium fluorescence, CHO RD-HGA16 cells; Trace amine-associated receptor 1 (Homo sapiens), Q96RJ0; vehicle wells 0%, saturating PEA agonist 100%; activation, % at 3 µM; 0.99% of 360,000 active; AID 624467, 2012;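 active = activation above the mean activation of all test compounds in the run plus 3 SD, cut at about 38% in these data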
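System: CHO-derived RD-HGA16 cells with stable Gα16 and human TAAR1 / Times: 17-24 h plating, Fluo-8 75 min 37 °C, 30 min RT / Technique: calcium-sensitive Fluo-8 signal, excitation 470-495, emission 515-575 nm / Measure: % activation relative to PEA EC100 response / Benchmarks: DMSO and PEA EC100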
GPR7 antagonist = GPR7 receptor antagonists, primary screen, cell-based, fluorescence, single concentration; Neuropeptides B/W receptor type 1 (Homo sapiens), P48145; GPR7-expressing cells, fluorescence antagonist assay; inhibition, % at 4.4 µM; 1.1% of 290,000 active; AID 1861, 2009; in the data active = inhibition above about 16%, passing the limit was not always enough;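 also: cells stimulated with the agonist NPW; 0% = agonist with vehicle and 100% = vehicle without agonist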
nonsel antag count = nonselective antagonists in TAAR1 counter-screen cells, counter-screen for hTAAR1 antagonist project, cell-based, fluorescence, calcium. 77% of 2,400 active. counterscreen cell line, antagonist mode. shares compounds with TAAR1 antag. inhibition, % at 3 µM; in the data active = inhibition above about 22%;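 also: CHO-Ga16 host cells stimulated with ATP at an EC80 level; 0% = agonist EC80 plus vehicle and 100% = vehicle without agonist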
TAAR1 ant conf = human TAAR1 antagonists, retest of hits, confirmation, cell-based, fluorescence. shares compounds with TAAR1 antag. TAAR1-expressing cells, fluorescence antagonist read-out. inhibition, % at 3 µM. 40% of 2,400 active. AID 651785, 2012; in the data active = inhibition above about 49%;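 also: CHO-Ga16 host cells challenged with agonist PEA near its EC80; 0% = agonist at EC80 plus vehicle and 100% = vehicle with no agonist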
Ga16 ag counter = calcium activation in Ga16-expressing cells, counter-screen for TAAR1 antagonist project, cell-based, fluorescence. shares compounds with TAAR1 antag. agonist counterscreen. activation, % at 3 µM. 18% of 2,400 active. AID 651953, 2012; in the data active = activation above about 12%;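 also: 0% = vehicle wells and 100% = saturating stimulus response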
TAAR1 ag counter = TAAR1 activation by candidate antagonists – cell-based, fluorescence, counter-screen for TAAR1 antagonist project. shares compounds with TAAR1 antag. hTAAR1 cell line, agonist mode. activation, % at 3 µM. 2% of 2,400 active; in the data active = activation above about 37%;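 also: CHO cells stably expressing TAAR1 with calcium dye readout; 0% = DMSO vehicle and 100% = full agonist response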
The depositor's hits bear a star; . = no result given.

SMILES	TAAR1 antag	OX1R antag-1	CHO parental Ca	OX1R antag-2	TAAR1 agonist	GPR7 antagonist	nonsel antag count	TAAR1 ant conf	Ga16 ag counter	TAAR1 ag counter
CCc1nc(Nc2ccc(F)cc2)c2oc3ccccc3c2n1	8	-46	-33	0	8	-25	.	.	.	.
CC(=O)c1ccc(N2CCN(C(=O)c3cc(-c4cccnc4)nc4ccc(Br)cc34)CC2)cc1	76*	-9	-10	5	25	-5	27*	49*	13*	21
OCCC(N1CCOCC1)C(O)(c1ccccc1)c1ccccc1 (stereo not drawn)	-9	.	.	.	2	.	.	.	.	.
Cc1cc(C(=O)CSc2ccc(Cl)cc2)cc(C)c1OC(=S)N(C)C	63*	-23	-1	36	5	-8	19	37	1	1
NC(=O)c1ccsc1NC(=O)CN1CCN(S(=O)(=O)c2ccccc2C(F)(F)F)CC1	89*	.	.	.	20	.	30*	65*	20*	34
COCC(C)n1c(C)cc(C(=O)COC(=O)c2cc(=O)[nH]c3ccccc23)c1C (stereo not drawn)	-9	-18	-8	16	21	.	.	.	.	.
COc1ccc(OC)c(S(=O)(=O)CC(=O)c2cc3ccccc3oc2=O)c1	4	.	.	.	6	.	.	.	.	.
O=C(C1CCCN(c2ncnc3c2nc2n3CCCCC2)C1)N1CCN(c2ccccc2)CC1 (stereo not drawn)	52*	-35	-23	7	16	-21	23*	36	10	18
CCOc1ccccc1N1CC(C(=O)Nc2cc(S(C)(=O)=O)ccc2Cl)CC1=O (stereo not drawn)	-45	-27	-3	14	3	.	.	.	.	.
O=C(Nc1ccccc1Cl)c1ccc2c(=O)n3c(nc2c1)CCC3	-3	-12	3	5	14	.	.	.	.	.
CC(=O)Nc1ccc(SCC(=O)c2c(N)n(Cc3ccccc3)c(=O)n(C)c2=O)cc1	77*	-14	4	4	20	-15	30*	44	13*	14
COc1ccc(OC)c(C=C2CCc3ccccc3C2=O)c1	-4	.	.	.	-2	.	.	.	.	.
Cc1nc2nc[nH]n2c(=O)c1NS(=O)(=O)c1ccc(F)cc1	9	0	1	8	6	-6	.	.	.	.
Cc1cccc2sc(NNC(=O)c3cc(-c4cccs4)nc4ccccc34)nc12	68*	-14	-1	17	16	-5	51*	54*	15*	11
C=C(C)COc1ccc(-c2n[nH]c(C)c2Oc2ccccc2OC)c(O)c1	52*	-6	-6	18	-2	6	8	10	1	2
CC(C)=N/N=C1/NC(=O)C(c2ccc(Cl)cc2)S1 (stereo not drawn)	55*	.	.	.	27	.	1	-3	3	3
CCCC(=O)N1CCC1(C)C(=O)NS(=O)(=O)c1ccc(OC)cc1 (stereo not drawn)	12	.	.	.	0	.	.	.	.	.
COc1ccccc1N(Cc1ccccc1)S(=O)(=O)c1cccc(C(=O)Nc2ccccn2)c1	75*	-11	-21	33	0	-25	17	39	5	9
Cc1ccc(CN2C(=O)C(=O)c3cc(C)ccc32)cc1	33	8	-11	0	5	.	.	.	.	.

High-throughput results (PubChem BioAssay)
